Measured values published in ChEMBL document CHEMBL1131002, “2beta-Substituted analogues of 4'-iodococaine: synthesis and dopamine transporter binding potencies” (J Med Chem, 1998).

Experiments:
[1] = target: Sodium-dependent dopamine transporter (Rattus norvegicus, UniProt P23977); assay: Inhibition of dopamine Transporter Affinity against rat whole brain using [3H]WIN-35428 as radioligand; format: tissue-based
[2] = target: Sodium-dependent serotonin transporter (Rattus norvegicus, UniProt P31652); assay: Inhibition of serotonin Transporter Affinity against rat whole brain using [3H]paroxetine as radioligand
[3] = target: T1, Monoamine transporters; Norepininephrine & dopamine (Rattus norvegicus) (UniProt P23977+Q9WTR4); assay: (§1) Selectivity for Norepinephrine and Dopamine Transporters was evaluated; format: protein assay
Target sequence in this assay (P23977 whole entry): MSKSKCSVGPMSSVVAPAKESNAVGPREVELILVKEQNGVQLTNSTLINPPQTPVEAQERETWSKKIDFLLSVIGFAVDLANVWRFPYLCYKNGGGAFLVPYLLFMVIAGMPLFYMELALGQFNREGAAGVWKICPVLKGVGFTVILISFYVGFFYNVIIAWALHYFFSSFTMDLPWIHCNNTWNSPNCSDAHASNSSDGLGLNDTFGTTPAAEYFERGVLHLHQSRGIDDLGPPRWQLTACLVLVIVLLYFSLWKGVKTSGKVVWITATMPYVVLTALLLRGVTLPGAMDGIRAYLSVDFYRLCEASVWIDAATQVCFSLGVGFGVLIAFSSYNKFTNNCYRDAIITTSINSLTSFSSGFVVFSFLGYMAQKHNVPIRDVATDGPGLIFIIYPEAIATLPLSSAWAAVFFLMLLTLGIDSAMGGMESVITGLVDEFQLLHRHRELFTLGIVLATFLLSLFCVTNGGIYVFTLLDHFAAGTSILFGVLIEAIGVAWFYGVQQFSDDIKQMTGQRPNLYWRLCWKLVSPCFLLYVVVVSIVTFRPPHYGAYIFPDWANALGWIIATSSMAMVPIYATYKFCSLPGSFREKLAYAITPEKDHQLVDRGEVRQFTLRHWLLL
Target sequence in this assay (Q9WTR4 1-597): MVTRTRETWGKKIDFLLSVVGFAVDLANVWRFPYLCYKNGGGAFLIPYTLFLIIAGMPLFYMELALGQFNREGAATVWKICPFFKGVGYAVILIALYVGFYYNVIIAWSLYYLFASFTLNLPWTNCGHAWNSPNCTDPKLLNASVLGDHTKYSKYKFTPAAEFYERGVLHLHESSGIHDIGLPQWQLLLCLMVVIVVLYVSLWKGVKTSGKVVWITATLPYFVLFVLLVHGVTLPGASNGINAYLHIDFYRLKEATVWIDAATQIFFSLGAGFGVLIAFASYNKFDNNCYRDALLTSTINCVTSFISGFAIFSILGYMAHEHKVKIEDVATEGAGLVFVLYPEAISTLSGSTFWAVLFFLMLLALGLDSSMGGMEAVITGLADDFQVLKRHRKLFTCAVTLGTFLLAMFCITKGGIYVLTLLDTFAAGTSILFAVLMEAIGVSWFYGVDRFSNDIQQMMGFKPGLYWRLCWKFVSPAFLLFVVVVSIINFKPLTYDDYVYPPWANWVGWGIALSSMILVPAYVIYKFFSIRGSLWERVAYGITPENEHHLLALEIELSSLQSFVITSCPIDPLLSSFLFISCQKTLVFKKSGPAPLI

[4] = target: Norepinephrine transporter (Rattus norvegicus, UniProt Q9WTR4); assay: Inhibition of norepinephrine Transporter Affinity against rat whole brain using [3H]nisoxetine radioligand
Method in brief: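 Whole brain minus cerebellum membranes in 50 mM Tris-HCl pH 7.4 with 300 mM NaCl and 5 mM KCl. Displacement of 0.7 nM [3H]nisoxetine. Incubated 40 min at 25 °C, then filtered on BSA-soaked GF/B. 1 μM desipramine defined nonspecific binding.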

[5] = target: T1, Monoamine transporters; Norepininephrine & dopamine (Rattus norvegicus); assay: as §1; format: protein assay; remark: listed apart in the source

Sequence of Sodium-dependent dopamine transporter (P23977 whole entry): as the sequence (P23977 whole entry) above
Sequence of Sodium-dependent serotonin transporter (P31652 whole entry): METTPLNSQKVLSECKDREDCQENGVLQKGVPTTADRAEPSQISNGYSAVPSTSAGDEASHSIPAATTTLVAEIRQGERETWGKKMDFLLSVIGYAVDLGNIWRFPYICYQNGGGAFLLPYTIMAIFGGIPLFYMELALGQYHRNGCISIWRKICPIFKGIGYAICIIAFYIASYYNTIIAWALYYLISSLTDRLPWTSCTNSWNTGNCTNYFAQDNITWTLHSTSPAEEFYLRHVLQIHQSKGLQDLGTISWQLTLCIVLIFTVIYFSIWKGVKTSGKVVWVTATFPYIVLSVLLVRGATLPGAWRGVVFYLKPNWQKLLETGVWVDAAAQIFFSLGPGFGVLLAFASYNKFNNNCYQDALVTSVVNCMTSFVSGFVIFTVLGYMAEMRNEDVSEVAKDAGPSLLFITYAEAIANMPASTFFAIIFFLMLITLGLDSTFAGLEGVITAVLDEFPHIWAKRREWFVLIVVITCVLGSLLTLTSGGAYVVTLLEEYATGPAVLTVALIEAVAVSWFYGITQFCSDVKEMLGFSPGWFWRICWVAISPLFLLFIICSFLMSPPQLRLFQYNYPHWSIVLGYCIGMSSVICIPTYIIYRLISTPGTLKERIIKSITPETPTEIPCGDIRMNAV
Sequence of Norepinephrine transporter (Q9WTR4 whole entry): as the sequence (Q9WTR4 1-597) above

Row | Compound | IC50 [1] [nM] | IC50 [2] [nM] | Selectivity [3] | IC50 [4] [nM] | Selectivity [5]
1 | CC(C)OC(=O)[C@@H]1C2CCC(C[C@@H]1OC(=O)c1ccc(I)cc1)N2C (stereo not given in full) | 1380 |  |  |  | 
2 | COC(=O)[C@@H]1C2CCC(C[C@@H]1OC(=O)c1ccccc1O)N2C (stereo not given in full) | 25 | 143 | 5.7 | 48 | 1.9
3 | CC[C@@H]1C2CCC(C[C@@H]1OC(=O)c1ccc(I)cc1)N2C (stereo not given in full) | 2690 |  |  |  | 
4 | CN1C2CCC1[C@@H](C(=O)Oc1ccccc1)[C@@H](OC(=O)c1ccc(I)cc1)C2 (stereo not given in full) | 2020 |  |  |  | 
5 | CCOC(=O)[C@@H]1C2CCC(C[C@@H]1OC(=O)c1ccc(I)cc1)N2C (stereo not given in full) | 2030 |  |  |  | 
6 | CC(=O)OC[C@@H]1C2CCC(C[C@@H]1OC(=O)c1ccc(I)cc1)N2C (stereo not given in full) | 3000 |  |  |  | 
7 | CN1C2CCC1[C@@H](c1nc(-c3ccccc3)no1)[C@@H](OC(=O)c1ccc(I)cc1)C2 (stereo not given in full) | 3460 |  |  |  | 
8 | CNC(=O)[C@@H]1C2CCC(C[C@@H]1OC(=O)c1ccc(I)cc1)N2C (stereo not given in full) | > 100000 |  |  |  | 
9 | COC(=O)[C@@H]1C2CCC(C[C@@H]1OC(=O)c1ccc(I)cc1)N2C (stereo not given in full) |  | 1050 | 0.4 | 18500 | 7.3
10 | COC(=O)[C@@H]1C2CCC(C[C@@H]1OC(=O)c1ccc(I)cc1O)N2C (stereo not given in full) | 215 | 195 | 0.9 | 1020 | 4.7
11 | C=C[C@@H]1C2CCC(C[C@@H]1OC(=O)c1ccc(I)cc1)N2C (stereo not given in full) | 2170 |  |  |  | 
12 | CN1C2CCC1[C@@H](CO)[C@@H](OC(=O)c1ccc(I)cc1)C2 (stereo not given in full) | 6210 |  |  |  | 
13 | CN1C2CCC1[C@@H](C(=O)OCc1ccccc1)[C@@H](OC(=O)c1ccc(I)cc1)C2 (stereo not given in full) | 4600 |  |  |  | 
14 | COC(=O)[C@H]1[C@@H](c2ccc(F)cc2)C[C@H]2CC[C@H]1N2C |  |  |  | 258 | 
15 | CC(C)OC(=O)[C@@H]1C2CCC(C[C@@H]1OC(=O)c1ccc(I)cc1O)N2C (stereo not given in full) | 663 | 4510 | 6.8 | 34800 | 52.5
